Bioassay records: PubChem, Broad Institute
KDM4C inh – inhibitors of GASC-1 (KDM4C) histone demethylase, primary screen, biochemical, single concentration HTS | GST-KDM4C 2-372, H3K9me3 peptide, LANCE TR-FRET | inhibition, % at 12.5 µM | actives 0.15% (n = 96,000);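 active = mean replicate inhibition above about 25%, with at least 55% of replicates also reaching it, limit read from the data, passing the limit was not always enough; inconclusive = only one of those two conditions met; inactive = neither condition met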
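Material: N-terminal GST-fused human GASC-1 (KDM4C) fragment, residues 2-372. Input: 10 nM enzyme. Incubation: enzyme reaction 30 min, then detection 60 min, both room temperature. Doses: one test concentration per compound. Read-out basis: inhibition from TR-FRET ratio decrease. Detection: LANCE TR-FRET, excitation 340 nm, emissions 618 and 671 nm.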
IDH1 R132H inh – inhibitors of IDH1 R132H reductase, primary screen, biochemical, plate reader, single point | inhibition, % at 10 µM | AID 624101, 2012 | diaphorase/resazurin fluorescence, 60 min | actives 0.18% (n = 70,000) | Isocitrate dehydrogenase [NADP] cytoplasmic (Homo sapiens), O75874; in the data active = inhibition above about 34%; inconclusive = no clear call, values can overlap the other calls; inactive = below about 11%
Target sequence (O75874 whole entry R132H): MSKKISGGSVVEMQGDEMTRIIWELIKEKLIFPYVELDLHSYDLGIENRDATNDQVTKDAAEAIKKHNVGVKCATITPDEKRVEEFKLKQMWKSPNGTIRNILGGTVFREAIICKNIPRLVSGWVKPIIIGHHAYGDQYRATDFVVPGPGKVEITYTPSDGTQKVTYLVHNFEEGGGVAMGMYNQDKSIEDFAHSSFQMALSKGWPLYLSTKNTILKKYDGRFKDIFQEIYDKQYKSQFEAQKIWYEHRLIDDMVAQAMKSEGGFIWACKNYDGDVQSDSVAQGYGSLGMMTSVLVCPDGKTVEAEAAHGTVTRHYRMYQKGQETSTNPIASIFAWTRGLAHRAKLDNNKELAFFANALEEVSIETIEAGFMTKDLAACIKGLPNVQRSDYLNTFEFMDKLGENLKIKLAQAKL
T cruzi growth-1 – T. cruzi intracellular proliferation inhibitors, primary screen, cell-based, beta-gal Tulahuen parasites, NIH3T3 host, luminescence | T. cruzi beta-gal in NIH3T3, GalScreen luminescence, 90 h | inhibition, % at 8.34 µM | actives 5.9% (n = 77,000);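 active = mean inhibition above about 93%, with at least 55% of replicates each passing it, limit read from the data, passing the limit was not always enough; inconclusive = only one of those two conditions holds; inactive = neither condition holds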
T cruzi growth-2 – T. cruzi intracellular proliferation inhibitors, confirmation, cell-based, NIH3T3 host, beta-gal parasite, luminescence, cherry-pick | T. cruzi beta-gal in NIH3T3, GalScreen luminescence, 90 h | actives 72% (n = 5,600) | shares compounds with T cruzi growth-1 | inhibition, % at 8.35 µM;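 active = mean replicate inhibition above about 95% and at least 55% of replicates individually reaching it, limit read from the data; inconclusive = only one of the two criteria is met; inactive = neither criterion is met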
T cruzi growth-3 – inhibitors of intracellular T. cruzi replication, confirmation, NIH3T3 host cells, beta-gal parasites, cherry-pick, set 2 | T. cruzi beta-gal in NIH3T3, GalScreen luminescence, 90 h | actives 21% (n = 5,600) | shares compounds with T cruzi growth-1 | inhibition, % at 2.09 µM | AID 651740, 2012;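 active = mean inhibition above about 95%, with at least 55% of replicates also reaching it, limit read from the data; inconclusive = meets just one of the two conditions; inactive = meets neither condition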
NIH3T3 tox – cytotoxicity in mouse NIH/3T3 fibroblasts, confirmation, cytotoxicity control for T. cruzi proliferation inhibitor project, cell-based, cherry-pick, single point; actives 14% (n = 5,600); shares compounds with T cruzi growth-1; cytotoxicity (signal decrease), % at 8.35 µM; NIH/3T3 viability, CellTiter-Glo ATP luminescence, 90 h;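 active = mean signal decrease across replicates above about 35% based on untreated-well scatter, with enough replicates individually passing, limit read from the data; inconclusive = no rule stated though some were filed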
NIH3T3 tox 2 – NIH/3T3 fibroblast cytotoxicity, confirmation, cytotoxicity control, cell-based, cherry-pick, single point, set 2. shares compounds with T cruzi growth-1. NIH/3T3 viability, CellTiter-Glo ATP luminescence, 90 h. inhibition, % at 24.9 µM. actives 56% (n = 5,600). AID 651744, 2012;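 active = mean loss of cell viability signal at or above a set limit, and enough replicates individually reaching it; inconclusive = meets only the mean limit or only the replicate share; inactive = meets neither condition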
Hits are given with their value; – = inactive; ? = inconclusive; · = no result shown; + = active, no number. The full list was thinned out, with hits kept by preference.

SMILES	KDM4C inh	IDH1 R132H inh	T cruzi growth-1	T cruzi growth-2	T cruzi growth-3	NIH3T3 tox	NIH3T3 tox 2
C[C@@H]1CN([C@H](C)CO)S(=O)(=O)c2ccc(-c3cncnc3)cc2O[C@@H]1CN(C)Cc1cncnc1	–	–	–	·	·	·	·
C[C@H](CO)N1C[C@H](C)[C@H](CN(C)Cc2ccc(C(F)(F)F)cc2)OCCCC[C@H](C)Oc2ccc(NC(=O)Nc3ccc4c(c3)OCO4)cc2C1=O	–	–	–	·	·	·	·
C[C@@H]1CN([C@@H](C)CO)C(=O)c2cc(C#Cc3ccccc3F)cnc2O[C@H]1CN(C)C(=O)Cc1ccccc1	–	·	120	111	106	–	?
COc1ccc(-c2ccc3c(c2)O[C@H](CN(C)C(=O)Nc2ccccc2F)[C@H](C)CN([C@H](C)CO)S3(=O)=O)cc1	–	–	–	·	·	·	·
O=C(CC1CC1)N1CC(=O)N2[C@H](CO)[C@H](c3ccc(C#Cc4ccccc4)cc3)[C@H]2C1	–	·	·	·	·	·	·
CCOC(=O)c1c(NC(=O)C2CC(c3ccccc3Cl)=NO2)sc(C)c1C (stereo unspecified)	·	–	·	·	·	·	·
Cc1ccc(S(=O)(=O)N(C)C[C@@H]2OCCCC[C@@H](C)Oc3ccc(NS(=O)(=O)c4ccc(F)cc4)cc3C(=O)N([C@H](C)CO)C[C@@H]2C)cc1	–	·	–	·	·	·	·
C[C@H](CO)N1C[C@H](C)[C@@H](CN(C)C(=O)Nc2ccccc2)OCCCC[C@H](C)Oc2ccc(NS(=O)(=O)c3ccc(Cl)cc3)cc2C1=O	–	·	–	·	·	·	·
CN(C)C(=O)c1ccc(-c2ccc3c(c2)[C@H]2[C@H](CCN2C(=O)C2CCCCC2)[C@@H](CO)N3C)cc1	–	·	·	·	·	·	·
CO[C@@H](CN(C)C(=O)Nc1ccc(C(F)(F)F)cc1)[C@H](C)CN(Cc1ccccc1Cl)[C@@H](C)CO	–	–	–	·	·	·	·
CN1c2ccc(-c3ccc(C#N)cc3)cc2[C@H]2[C@H](CCN2C(=O)c2cccc(F)c2)[C@@H]1CO	–	·	–	·	·	·	·
O=C(CSc1nc(-c2ccccc2)cs1)Nc1ccccc1C(F)(F)F	·	–	·	·	·	·	·
COc1ccc([N+](=O)[O-])cc1NC(=O)CN(c1ccc(Cl)c(Cl)c1)S(C)(=O)=O	·	–	·	·	·	·	·
C[C@@H]1CN([C@H](C)CO)S(=O)(=O)c2ccc(/C=C/c3ccccc3)cc2O[C@@H]1CN(C)Cc1cccnc1	–	–	128.3	–	–	83.4	96.2
C[C@H]1CN([C@@H](C)CO)C(=O)c2cccc(NC(=O)Nc3ccc4c(c3)OCO4)c2O[C@@H]1CN(C)Cc1ccc(Oc2ccccc2)cc1	–	–	91.5	96.3	–	–	–
CCNC(=O)[C@H]1[C@H](CO)[C@H]2Cn3c(cccc3=O)[C@H]2N1CC1CCCCC1	–	·	+	–	–	–	–
COc1ccc(S(=O)(=O)N[C@@H]2C=C[C@@H](CC(=O)N3CCC(Cc4ccccc4)CC3)O[C@@H]2CO)cc1	–	·	·	·	·	·	·
COCC#Cc1ccc2c(c1)O[C@H](CN(C)CC1CCCC1)[C@@H](C)CN([C@H](C)CO)S2(=O)=O	–	–	?	98.9	–	–	50.1
C[C@@H]1CN([C@@H](C)CO)S(=O)(=O)c2ccc(C#CC3CCCC3)cc2O[C@@H]1CN(C)C(=O)Cc1ccncc1	–	–	121.9	97.2	–	–	62.2
C[C@@H]1CN([C@H](C)CO)C(=O)c2cc(/C=C/c3ccccc3)cnc2O[C@H]1CN(C)Cc1ccc2c(c1)OCO2	–	–	121	100	?	38	104
CC(=O)Nc1nonc1-c1nc2ccccc2n1Cc1cccc2ccccc12	·	–	·	·	·	·	·
COc1ccc2c3c(n(C)c2c1)[C@H](CO)N(CC1CC1)CC31CCN(C(=O)c2ccc3c(c2)OCO3)CC1	–	·	·	·	·	·	·
Cc1nc(SC(C(=O)O)c2ccccc2)cc(-c2ccccc2)n1 (stereo unspecified)	·	–	·	·	·	·	·
C[C@@H]1CCCCO[C@@H](CN(C)Cc2ccncc2)[C@H](C)CN([C@H](C)CO)C(=O)c2cc(NC(=O)Nc3ccc(C(F)(F)F)cc3)ccc2O1	–	·	–	·	·	·	·
Cc1nnc(SCC(=O)Nc2cccc3ccccc23)s1	·	–	·	·	·	·	·
